This is a sample that favours compounds with a hit; in the whole collection about 5.7% have one here.
T cruzi inh – blocks replication of Trypanosoma cruzi. T. cruzi beta-gal in NIH3T3, luminescence, 90 h. inhibition, % (test concentration not listed). 300,000 compounds, 1.4% hits;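 active = mean inhibition across valid replicates above about 55%, limit read from the data; inconclusive = mean below that limit but half or more replicates reach it; inactive = mean below it, under half of replicates reach it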;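 also: signal also drops with host cell toxicity which is not excluded here; 0% = plate median of DMSO wells and 100% = zero luminescence signal; higher percent means less beta-gal luminescence so fewer parasites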
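System: NIH/3T3 fibroblasts plus reporter T. cruzi. Medium: DMEM plus 2% FBS. Probe or stimulus: 5000 reporter trypomastigotes per well. Compound: single 50 nL compound addition per well in DMSO. Incubation: co-culture of at least 90 h after 3 h attachment. Detection: GalScreen β-gal luminescence, detergent lysis, 60 min. Evaluation: parasite load inhibition, %.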
SKKanGAS inh – blocks kanamycin growth of S. pyogenes SKKanGAS strain; 300,000 compounds, 1.3% hits; inhibition, % at 7.5 µM; AID 1662; BacTiter-Glo, 6 h;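 active = mean replicate score, as percent of positive control median, at least 50; inconclusive = mean below 50 but one replicate at or above 50; inactive = mean and every replicate below 50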;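 also: strain carries kanamycin resistance gene driven by streptokinase promoter and grows in 40 µg/ml kanamycin; loss of luminescence reflects streptokinase promoter inhibition or plain growth inhibition; 0% = median of DMSO wells and 100% = positive control at its reference dose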
Calb FLC – C. albicans growth modulation with fluconazole. growth inhibition, % (no concentration beside the values). 300,000 compounds, 0.57% hits. AID 1979. C. albicans CaCi-2 + fluconazole, Alamar Blue growth, 48 h;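 active = growth inhibition above about 58% in most replicates, limit read from the data, passing the limit was not always enough; inconclusive = exactly half the replicates above a set limit; inactive = most replicates below a set limit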;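 also: all wells also contain fluconazole at 8 µg/ml as a sub-toxic cotreatment; 0% = median of DMSO wells and 100% = median of geldanamycin control wells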
Beta cell apopt – blocks beta cell apoptosis; INS-1E cytokine-induced death, ATP luminescence, 48 h; percent of positive-control rescue, neutral wells zero; protection from apoptosis, % (test concentration not listed); 300,000 compounds, 0.8% hits; AID 435005;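 active = Every replicate reaches about 75%, or at least half do and their mean reaches it too, limit read from the data; inconclusive = At least half of replicates reach the limit but their mean does not; inactive = Under half of replicates reach the limit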;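 also: 0% = cytokine-treated negative control wells and 100% = positive control rescue; higher means more ATP so stronger rescue from cytokine killing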
CSC inhib – blocks cancer stem cells; cancer stem cell-like cells viability, luminescence; inhibition, % at 7.5 µM; 300,000 compounds, 1.1% hits; in the data active = inhibition above about 75%; inconclusive = no clear call, values can overlap the other calls; tested in HMLE shEcad cells
Mdm2-MdmX inh – inhibitors of human Mdm2/MdmX interaction. O15151+Q00987. SaOS-2 split-luciferase Mdm2/MdmX complementation, luminescence. inhibition, % at 8 µM. 330,000 compounds, 3% hits. AID 485346;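 active = inhibition of at least 50% at 8 µM in the primary screen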
Target sequence (O15151 whole entry, looked up): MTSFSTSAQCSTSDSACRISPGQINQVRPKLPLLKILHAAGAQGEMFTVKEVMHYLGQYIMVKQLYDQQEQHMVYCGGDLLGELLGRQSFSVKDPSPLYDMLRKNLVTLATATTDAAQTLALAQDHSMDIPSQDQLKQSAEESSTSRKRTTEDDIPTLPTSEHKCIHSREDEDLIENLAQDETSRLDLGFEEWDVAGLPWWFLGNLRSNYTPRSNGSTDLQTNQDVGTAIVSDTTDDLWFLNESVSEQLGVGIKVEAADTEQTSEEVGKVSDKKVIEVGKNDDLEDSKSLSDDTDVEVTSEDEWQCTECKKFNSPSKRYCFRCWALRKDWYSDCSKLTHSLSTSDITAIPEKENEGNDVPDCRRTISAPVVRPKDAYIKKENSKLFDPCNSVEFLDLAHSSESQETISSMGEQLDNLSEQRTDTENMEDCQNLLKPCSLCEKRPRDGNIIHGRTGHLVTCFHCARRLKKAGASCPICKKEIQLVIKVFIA
Target sequence (Q00987 whole entry, looked up): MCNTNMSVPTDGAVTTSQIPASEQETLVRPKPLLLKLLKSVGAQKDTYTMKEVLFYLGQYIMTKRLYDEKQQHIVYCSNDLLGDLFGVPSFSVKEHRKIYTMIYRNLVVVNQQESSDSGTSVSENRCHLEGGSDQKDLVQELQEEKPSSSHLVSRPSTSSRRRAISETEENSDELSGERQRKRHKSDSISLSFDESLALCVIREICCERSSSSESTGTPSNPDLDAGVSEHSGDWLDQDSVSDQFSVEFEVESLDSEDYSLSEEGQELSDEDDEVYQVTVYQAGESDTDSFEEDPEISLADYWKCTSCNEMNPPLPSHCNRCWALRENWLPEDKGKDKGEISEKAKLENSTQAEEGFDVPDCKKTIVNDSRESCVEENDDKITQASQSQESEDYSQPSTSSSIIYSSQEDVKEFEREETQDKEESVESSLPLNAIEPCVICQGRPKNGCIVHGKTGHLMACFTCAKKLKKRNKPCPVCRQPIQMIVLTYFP
Mdm2-MdmX conf – confirmation of human Mdm2/MdmX interaction inhibitors | shares compounds with Mdm2-MdmX inh | Mdm2-MdmX binding, luminescent assay | inhibition, % at 8 µM | 10,000 compounds, 55% hits | AID 489028; in the data active = inhibition above about 40%
FLuc counter – full-length luciferase inhibition in Mdm2/MdmX counter-screen; shares compounds with Mdm2-MdmX inh; SaOS-2 full-length luciferase counterscreen, luminescence; inhibition, % at 8 µM; 6,200 compounds, 77% hits; AID 504607;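 active = mean inhibition at 8 µM reaching about 37%, which flags the compound as non-specific, limit read from the data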;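 also: p53-null SaOS-2 cells with luciferase driven by a doxycycline-inducible promoter; compound on cells about two nights before reading with doxycycline added after day one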
An asterisk follows results filed as active; ? = inconclusive; . = no result shown.

SMILES	T cruzi inh	SKKanGAS inh	Calb FLC	Beta cell apopt	CSC inhib	Mdm2-MdmX inh	Mdm2-MdmX conf	FLuc counter
N=c1c2c(-c3ccccc3)c(-c3ccccc3)n(Cc3ccco3)c2ncn1CCCN1CCOCC1	91.7*	-3.3	-5.2	?	32.4	100.3*	88.2*	56.0*
CCC(C)N(C(=O)CSc1nnc2ccccn12)C1CCS(=O)(=O)C1 (configuration not stated)	.	.	.	.	.	15.2	.	.
COC(=O)C1=C(C)N(Cc2ccccc2)C(=NCc2cc(OC)c(OC)c(OC)c2)N[C@H]1c1ccc(Br)cc1	.	.	.	-3.4	26.0	68.7*	22.1	.
Cc1ccc(Nc2cc(C)nn2-c2nc(C)cc(=O)[nH]2)cc1	56.0*	92.0*	79.9*	98.2*	92.7*	97.8*	99.7*	1.6
COc1ccc(OC)c(N(/C(N)=N/c2nc(C)cc(C)n2)S(=O)(=O)c2ccc(NC(C)=O)cc2)c1	-5.1	8.7	13.2	0.0	13.4	62.8*	25.0	90.1*
Cc1ccc(/C=N/NC(=O)c2ccc3ccccc3c2)s1	-24.3	-1.4	-1.9	7.4	50.0	56.5*	68.4*	73.1*
O=C(CCN1C(=O)/C(=C\c2cccc(Br)c2)SC1=S)NCCCN1CCOCC1	18.5	9.8	0.7	-8.0	.	20.6	.	.
Cc1cc(C(F)(F)F)n(-c2nc(C(=O)NN)cs2)n1	21.9	-3.1	4.2	0.7	-2.3	9.6	.	.
Cc1ccc(-n2ncc(C(=O)Nc3cc(Cl)ccc3C)c2C2CCNCC2)cc1C	18.6	-1.6	-25.3	12.0	20.2	66.2*	38.1	71.7*
CN(C)c1ccc(/C=C/c2nc3ccccc3s2)cc1	25.7	47.4	-19.3	18.6	54.5	64.1*	-41.6	.
CC(=O)c1nn(-c2cccc(Br)c2)cc1C(=O)c1ccccc1	13.7	6.2	4.4	-1.1	-1.1	16.1	.	.
O=C(Nc1cccc(C(F)(F)F)c1)Nc1ccc(N2CCCC2)c(S(=O)(=O)Nc2ccccc2Cl)c1	54.2	38.9	5.1	103.0*	77.9*	99.1*	97.3*	56.9*
O=C(NC(=S)Nc1nc(-c2ccc([N+](=O)[O-])cc2)cs1)c1ccco1	-0.5	-4.4	-0.3	19.6	4.9	55.0*	27.6	.
Cc1ccc(-n2nc3c(=O)n(CC(=O)NC(C)CCc4ccccc4)nc(C)c3c2C)cc1 (configuration not stated)	5.6	0.0	-12.7	9.3	1.8	50.1*	9.2	.
COc1ccc(-c2cn[nH]c2-c2ccc(OCc3ccc([N+](=O)[O-])cc3)cc2O)cc1	21.1	16.0	2.8	-1.9	52.7	86.0*	77.2*	22.4
CC(=O)Nc1nnc(SCC(=O)c2ccc3c(c2)Cc2ccccc2-3)s1	-25.3	-4.7	5.4	-3.9	15.3	37.7	.	.
COc1cc(C(=O)NC(=S)Nc2ccccc2N2CCOCC2)cc(OC)c1OC	14.0	-9.6	4.5	17.5	14.0	19.0	.	.
N=c1c2c(-c3ccccc3)c(-c3ccccc3)n(Cc3ccco3)c2ncn1Cc1ccccc1	47.4	35.9	7.8	91.5*	110.1*	100.4*	62.0*	23.0
Cc1cc(C)c(S(=O)(=O)/N=C2\C=C(Nc3ccc(C(=O)O)cc3)C(=O)c3ccccc32)c(C)c1	16.8	111.9*	35.0	113.2*	.	77.7*	67.8*	51.5*
O=C(Nc1cc(S(=O)(=O)N2CCOCC2)ccc1N1CCOCC1)c1ccccc1F	.	.	.	4.4	-9.6	-19.8	.	.
Cc1c(C(=O)NCC2COc3ccccc3O2)oc2ccc(S(=O)(=O)N3CCOCC3)cc12 (configuration not stated)	8.4	6.5	23.7	1.8	30.1	32.5	.	.
Cc1nc2ccc(NC(=O)CCS(=O)(=O)c3ccccc3)cc2s1	-18.5	1.0	7.0	-1.5	0.3	-2.1	.	.
CCCCCCCCCn1c2c(c(=N)c3c1CCC3)CCCC2	58.5*	3.5	105.0*	.	.	98.0*	95.5*	9.4
O=S(=O)(Nc1cccc(S(=O)(=O)N2CCCC2)c1)c1cccc(Br)c1	.	.	.	-5.8	.	3.8	.	.
O=C(c1ccc2c(c1)OCO2)N1CCN(S(=O)(=O)c2ccc(Br)cc2Cl)CC1	.	.	.	-5.0	.	10.7	.	.
SMILES	T cruzi inh	SKKanGAS inh	Calb FLC	Beta cell apopt	CSC inhib	Mdm2-MdmX inh	Mdm2-MdmX conf	FLuc counter
CCCCn1c(N)c(N(CC(C)C)C(=O)c2cc(S(=O)(=O)N3CCOCC3)ccc2Cl)c(=O)[nH]c1=O	0.7	1.3	5.7	.	1.9	5.6	.	.
COc1cccc(/C=N/NC(=O)CNC(=O)COc2ccccc2)c1O	3.8	1.8	-11.5	18.6	55.1	15.2	.	.
Clc1nc(-c2cccnc2)nc2scc(-c3ccccc3)c12	10.5	16.4	39.5	-7.8	12.4	18.2	.	.
Cc1ccc(C(=O)c2oc3ccc(Cl)cc3c2NC(=O)CN2CCN(C)CC2)cc1	30.3	16.2	2.7	22.9	37.8	81.7*	34.4	68.2*
CC(=O)c1ccc([N+](=O)[O-])c(CS(=O)(=O)c2ccc(Cl)cc2)c1	-0.9	9.6	2.2	-2.7	2.4	-25.1	.	.
COc1ccc(Cl)cc1NC(=O)CC(=O)Nc1cc(Cl)ccc1OC	37.3	19.1	-4.5	9.8	-17.2	65.8*	17.0	.
O=S(=O)(NCC(c1cccnc1)N1CCN(Cc2ccccc2)CC1)c1ccc(F)cc1 (configuration not stated)	47.4	-0.1	0.1	2.4	3.9	-2.3	.	.
O=C(O)CCN=CC1=C(O)CC(c2ccccc2)CC1=O (configuration not stated)	-9.4	1.7	-0.6	3.1	3.2	-8.9	.	.
Cc1ccc(S(=O)(=O)N2CCN(C(=O)CC(C)n3nc(C)c(Cl)c3C)CC2)cc1 (configuration not stated)	6.7	-1.7	-0.3	-5.8	-9.6	14.8	.	.
CCCCCCc1cc2cc(C(N)=O)c(=N)oc2cc1O	-9.8	19.5	1.3	-1.1	52.5	8.3	.	.
O=C(/C=C/c1ccccc1)NC(NC(=S)Nc1ccc(Cl)cc1Cl)C(Cl)(Cl)Cl (configuration not stated)	77.8*	76.0*	-28.0	26.7	110.3*	94.5*	92.2*	23.4
COc1ccc2nc(NC(=O)C3CCN(S(=O)(=O)c4cccc5nsnc45)CC3)sc2c1	.	.	.	.	37.8	65.3*	66.1*	38.6*
O=C(CCS(=O)(=O)c1ccccc1)Nc1nc2cc3c(cc2s1)OCCO3	-5.2	60.6*	81.9*	-3.1	-3.3	57.2*	28.4	.
Cc1cc(C(=O)OCC(=O)NC2(C#N)CCCCC2)c(C)o1	.	.	.	.	.	24.4	.	.
Cc1cccc(-n2ncc3c2CCCC3NC(=O)c2ccc[n+]([O-])c2)c1C (configuration not stated)	-17.4	8.8	3.6	-3.2	-3.1	26.2	.	.
